Assay results: ChEMBL document CHEMBL4814060, “Design, synthesis and biological evaluation of novel pleuromutilin derivatives as potent anti-MRSA agents targeting the 50S ribosome” (Bioorg Med Chem, 2021)
Converted amounts (≈) assume the structure as drawn.

Tests used:
[1] = tested on: Staphylococcus aureus; test: Antibacterial activity against Staphylococcus aureus 144 assessed as inhibition of visible growth incubated for 24 hrs by CLSI protocol based broth microdilution method; assay type: functional
[2] = tested on: Staphylococcus aureus; test: Antibacterial activity against methicillin-resistant Staphylococcus aureus ATCC 43300 assessed as inhibition of visible growth incubated for 24 hrs by CLSI protocol based broth microdilution method; assay type: functional
[3] = tested on: Staphylococcus aureus; test: Antibacterial activity against Staphylococcus aureus AD3 assessed as inhibition of visible growth incubated for 24 hrs by CLSI protocol based broth microdilution method; assay type: functional
[4] = tested on: Staphylococcus aureus; test: Antibacterial activity against Staphylococcus aureus ATCC 29213 assessed as inhibition of visible growth incubated for 24 hrs by CLSI protocol based broth microdilution method; assay type: functional
[5] = tested on: Staphylococcus aureus; test: Antibacterial activity against methicillin-resistant Staphylococcus aureus ATCC 43300 assessed as reduction in bacterial growth at 4 times of MIC measured at 3 hrs by time kill assay; assay type: functional
Procedure, shortened: (§1)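 MRSA was grown in MH broth at 37 °C for 4.5 h and diluted to 1×10^6 CFU/mL. Compound was added at 1, 2, 4, 8, 16 or 32 × MIC; growth control had 0.9% saline only. Cultures were shaken at 37 °C and sampled at 0, 3, 6, 9 and 24 h. Samples were serially diluted in saline and plated on MH agar, with CFU counted after 24 h at 37 °C. Run in triplicate.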

[6] = target: Bacterial 70S ribosome (Bacteria) (UniProt P0A7V0+P60723+P0AG67+P0A7R5+P0A7R9+P0A7S3+P0A7S9+P0AG59+P0ADZ4+P0A7T3+P0AG63+P0A7T7+P0A7U3+P0A7U7+P68679+P0A7V3+P0A7V8+P0A7W1+P02358+P02359+P0A7W7+P0A7X3+P0A7J3+P0A7J7+P0AA10+P0ADY3+P02413+P0ADY7+P0AG44+P0C018+P0A7K6+P0A7L0+P0A7L3+P0AG48+P61175+P0ADZ0+P60624+P68919+P0A7L8+P0A7M2+P0A7M6+P60422+P0AG51+P0A7N1+P0A7M9+P0A7N4+P0A7N9+P0A7P5+P0A7Q1+Q2EEQ2+P0A7Q6+P60438+P62399+P0AG55+P0A7K2); test: Binding affinity to Staphylococcus aureus ATCC 43300 50S ribosome assessed as dissociation rate constant by SPR analysis; assay type: subcellular
Procedure, shortened: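 The 50S subunit was purified from ATCC 43300 by sucrose cushion, a 7–30% sucrose gradient and PEG precipitation. Compounds at 100 µM in DMSO were photo-crosslinked onto the chip and printed four times each. Ribosome at 200–3200 nM in PBST (pH 7.4, 0.1% Tween 20) was run at 4 °C: association 600 s, then dissociation 360 s, both at 0.5 µL/s. Surface was regenerated with glycine-HCl pH 2.0.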

[7] = tested on: Staphylococcus aureus; test: Bactericidal activity against methicillin-resistant Staphylococcus aureus ATCC 43300 assessed as reduction in bacterial growth at 1 to 32 times of MIC measured upto 24 hrs by time kill assay; assay type: functional, organism-based; conditions: time hrs <=24, TDE = time-dependent effect; procedure, shortened: as §1
[8] = tested on: Staphylococcus aureus; test: In vivo antibacterial activity against methicillin-resistant Staphylococcus aureus ATCC 43300 infected in ICR/Swiss mouse model of neutropenic thigh infection assessed as reduction in bacterial growth at 20 mg/kg, iv administered 2 hrs after infection and tissue collected after 24 hrs and measured after 24 hrs […]; assay type: functional
Procedure, shortened: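 Female ICR/Swiss mice, 6 weeks old, were made neutropenic with ip cyclophosphamide (150 mg/kg at day −4, 100 mg/kg at day −1). Each thigh received about 10^7 CFU/mL MRSA in 0.1 mL. At 2 h, mice got a single iv dose of 20 mg/kg or saline, with 3 mice (6 thighs) per group. At 24 h, thighs were homogenized in iced saline, diluted and plated on MH agar, and CFU counted after 24 h at 37 °C.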

Row | Compound | MIC [1] | MIC [2] | MIC [3] | MIC [4] | Activity [5] | Kdiss [6] | Activity [7] | log10CFU/ml [5] | Activity [8]
1 | C=C[C@]1(C)C[C@@H](OC(=O)CSc2nc(N)n(C(=O)c3ccc(C(F)(F)F)cc3)n2)[C@]2(C)[C@H](C)CC[C@]3(CCC(=O)[C@H]32)[C@@H](C)[C@@H]1O | 1 µg/mL (≈ 1.54 µM) | 1 µg/mL (≈ 1.54 µM) | 1 µg/mL (≈ 1.54 µM) | 1 µg/mL (≈ 1.54 µM) | – | – | – | – | –
2 | C=C[C@]1(C)C[C@@H](OC(=O)CSc2nc(N)n(C(=O)c3ccc(OC)cc3)n2)[C@]2(C)[C@H](C)CC[C@]3(CCC(=O)[C@H]32)[C@@H](C)[C@@H]1O | 0.5 µg/mL (≈ 0.819 µM) | 0.25 µg/mL (≈ 0.409 µM) | 0.25 µg/mL (≈ 0.409 µM) | 0.25 µg/mL (≈ 0.409 µM) | -2.42 log10CFU/ml | 2.22 10^-7M | Tde | – | –
3 | C=C[C@]1(C)C[C@@H](OC(=O)CSc2nc(N)n(C(=O)c3cccc(Cl)c3)n2)[C@]2(C)[C@H](C)CC[C@]3(CCC(=O)[C@H]32)[C@@H](C)[C@@H]1O | 0.5 µg/mL (≈ 0.813 µM) | 0.25 µg/mL (≈ 0.406 µM) | 0.25 µg/mL (≈ 0.406 µM) | 0.25 µg/mL (≈ 0.406 µM) | – | 4.94 10^-7M | Tde | -1.23 | –
4 | C=C[C@]1(C)C[C@@H](OC(=O)CSCCN(CC)CC)[C@]2(C)[C@H](C)CC[C@]3(CCC(=O)[C@H]32)[C@@H](C)[C@@H]1O [TIAMULIN] | 1 µg/mL (≈ 2.03 µM) | 0.5 µg/mL (≈ 1.01 µM) | 1 µg/mL (≈ 2.03 µM) | 1 µg/mL (≈ 2.03 µM) | – | – | – | – | 0.91 log10CFU/g
5 | C=C[C@]1(C)C[C@@H](OC(=O)CSc2nc(N)n(C(=O)c3ccccc3)n2)[C@]2(C)[C@H](C)CC[C@]3(CCC(=O)[C@H]32)[C@@H](C)[C@@H]1O | 2 µg/mL (≈ 3.44 µM) | 0.25 µg/mL (≈ 0.43 µM) | 1 µg/mL (≈ 1.72 µM) | 1 µg/mL (≈ 1.72 µM) | – | 2.7 10^-4M | – | – | –
6 | C=C[C@]1(C)C[C@@H](OC(=O)CSc2nc(N)n(C(=O)c3ccccc3OC)n2)[C@]2(C)[C@H](C)CC[C@]3(CCC(=O)[C@H]32)[C@@H](C)[C@@H]1O | 1 µg/mL (≈ 1.64 µM) | 1 µg/mL (≈ 1.64 µM) | 1 µg/mL (≈ 1.64 µM) | 1 µg/mL (≈ 1.64 µM) | – | – | – | – | –
7 | C=C[C@]1(C)C[C@@H](OC(=O)CSc2nc(N)n(C(=O)c3ccccc3C)n2)[C@]2(C)[C@H](C)CC[C@]3(CCC(=O)[C@H]32)[C@@H](C)[C@@H]1O | 1 µg/mL (≈ 1.68 µM) | 0.5 µg/mL (≈ 0.841 µM) | 1 µg/mL (≈ 1.68 µM) | 1 µg/mL (≈ 1.68 µM) | – | – | – | – | –
8 | C=C[C@]1(C)C[C@@H](OC(=O)CSc2nc(N)n(C(=O)c3ccccc3C(F)(F)F)n2)[C@]2(C)[C@H](C)CC[C@]3(CCC(=O)[C@H]32)[C@@H](C)[C@@H]1O | 4 µg/mL (≈ 6.17 µM) | 2 µg/mL (≈ 3.08 µM) | 4 µg/mL (≈ 6.17 µM) | 4 µg/mL (≈ 6.17 µM) | – | – | – | – | –
9 | C=C[C@]1(C)C[C@@H](OC(=O)CSc2nc(N)n(C(=O)c3cccc(C)c3)n2)[C@]2(C)[C@H](C)CC[C@]3(CCC(=O)[C@H]32)[C@@H](C)[C@@H]1O | 0.5 µg/mL (≈ 0.841 µM) | 0.25 µg/mL (≈ 0.42 µM) | 0.5 µg/mL (≈ 0.841 µM) | 0.5 µg/mL (≈ 0.841 µM) | – | 8.79 10^-6M | – | – | –
10 | C=C[C@]1(C)C[C@@H](OC(=O)CSc2nc(N)n(C(=O)c3c(F)c(F)c(F)c(F)c3F)n2)[C@]2(C)[C@H](C)CC[C@]3(CCC(=O)[C@H]32)[C@@H](C)[C@@H]1O | 2 µg/mL (≈ 2.98 µM) | 1 µg/mL (≈ 1.49 µM) | 1 µg/mL (≈ 1.49 µM) | 2 µg/mL (≈ 2.98 µM) | – | – | – | – | –
11 | C=C[C@]1(C)C[C@@H](OC(=O)CSc2nc(N)n(C(=O)c3cc(Cl)cc(Cl)c3)n2)[C@]2(C)[C@H](C)CC[C@]3(CCC(=O)[C@H]32)[C@@H](C)[C@@H]1O | 1 µg/mL (≈ 1.54 µM) | 1 µg/mL (≈ 1.54 µM) | 0.5 µg/mL (≈ 0.77 µM) | 1 µg/mL (≈ 1.54 µM) | – | – | – | – | –
